From PubChem BioAssay
ERp5 block – inhibitors of human ERp5 | 350,000 compounds, 0.05% hits | inhibition, % at 9.99 µM | ERp5 insulin aggregation, absorbance 650 nm, 90 min | Q15084;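 active = mean replicate inhibition above about 25%, with every replicate also reaching it, limit read from the data, passing the limit was not always enough; inconclusive = only one of those two criteria met; inactive = neither criterion met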
FN deposition inh – fibronectin deposition inhibition; inhibition, % at 12.6 µM; AH1F fibroblasts, Alexa488-fibronectin deposition fluorescence, overnight; 350,000 compounds, 0.086% hits; AID 743247;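 active = mean inhibition across replicates of 30% or more, regardless of how many single replicates reach that level; inconclusive = mean under 30% yet at least half of replicates reach 30%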
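Schedule: 1 h cell adhesion before compound, then overnight fibronectin incubation; test system: AH1F fibroblast monolayer depositing Alexa488-labelled fibronectin into matrix; quantity: 10000 AH1F cells per well; probe or stimulus: fluorescent fibronectin at 24 nM final; signal: fluorescence, ex 485 nm, em 525 nm; evaluation: percent inhibition as loss of matrix-bound fibronectin fluorescence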
rRNA inh HTS – inhibits bacterial ribosomal RNA function over humanized ribosomes; GFP signal change (wild-type ribosome), % (no concentration beside the values); 350,000 compounds, 1.6% hits; E. coli WT GFP vs humanized-ribosome RFP mutants, fluorescence, 24 h; hits give low values; DMSO median 0, no signal -100; AID 720706;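 active = significant combined selectivity score with lowered wild-type GFP, culture density cut under 30%, mutant RFP and density less affected; inactive = any of these conditions unmet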
PvdQ acylase – P. aeruginosa PvdQ acylase inhibition | purified PvdQ acylase, fluorescence plate reader | inhibition, % at 10 µM | 340,000 compounds, 0.063% hits; in the data active = inhibition above about 30%, passing the limit was not always enough; inconclusive = no clear call, values can overlap the other calls
Env fusion inh – blocks HIV Env-driven cell-cell fusion | HeLa-JRFL Env/CEM21 cell fusion, luciferase | inhibition, % at 12.3 µM | 360,000 compounds, 1.1% hits | AID 651610;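 active = mean replicate inhibition score of at least 50 and every replicate individually at or above 50; inconclusive = only one of the two criteria met; inactive = mean below 50 and not all replicates reaching 50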
PDI inh – inhibitors of human protein disulfide isomerase; AID 588391; 350,000 compounds, 0.052% hits; PDI insulin aggregation turbidity, A650, 90 min; P07237; inhibition, % at 10 µM;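 active = mean inhibition across replicates of 30% or more, whatever share of single replicates reach that level; inconclusive = mean inhibition below 30% while every single replicate reaches 30%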
Target sequence (P07237 whole entry, looked up): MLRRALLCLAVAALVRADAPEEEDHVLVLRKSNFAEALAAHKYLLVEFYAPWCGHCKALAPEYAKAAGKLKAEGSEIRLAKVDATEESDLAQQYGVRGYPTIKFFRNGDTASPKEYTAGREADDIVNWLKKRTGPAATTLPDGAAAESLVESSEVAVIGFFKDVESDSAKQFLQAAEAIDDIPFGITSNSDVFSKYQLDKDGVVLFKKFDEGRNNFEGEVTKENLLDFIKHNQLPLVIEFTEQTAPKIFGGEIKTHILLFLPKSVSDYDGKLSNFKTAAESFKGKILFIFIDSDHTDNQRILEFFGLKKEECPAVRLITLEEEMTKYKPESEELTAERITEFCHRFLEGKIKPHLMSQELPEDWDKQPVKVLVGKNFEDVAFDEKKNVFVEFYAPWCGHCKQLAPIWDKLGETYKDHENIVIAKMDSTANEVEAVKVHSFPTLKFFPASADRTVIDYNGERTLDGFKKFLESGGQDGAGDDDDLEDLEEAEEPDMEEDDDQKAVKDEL
AID977621 – growth inhibition of wild-type GFP E. coli, dose response, H69 mutant RFP, cherry-pick. shares compounds with rRNA inh HTS. E. coli wild-type GFP strain growth, fluorescence, 24 h. activity change, negative = inhibition at 50 µM. 1,900 tested, under 10 active;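 active = Wild-type ribosome reporter drop at least double the humanized mutant ribosome reporter drop, growth loss under a set limit; inconclusive = no clear call, values can overlap the other calls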;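 note: wild-type GFP and H69 mutant RFP strains grown together 50/50 in each well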
AID977628 – E. coli growth inhibition, wild-type GFP versus h24 humanized RFP strain, dose response, h24 mutant RFP vs wild-type GFP, cherry-pick | shares compounds with rRNA inh HTS | E. coli WT GFP strain growth, fluorescence, 24 h | activity change, negative = inhibition at 50 µM | 1,900 tested, under 10 active | AID 977628;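 active = compound lowering the normal-ribosome reporter at least twice as much as the humanized-ribosome reporter, growth loss under a set limit; inconclusive = no clear call, values can overlap the other calls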;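 note: wild-type GFP and h24 humanized RFP strains co-cultured 1 to 1 per well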
A number is an active result; 0 = inactive; ? = inconclusive; - = no result given; ! = repeats disagree. An excerpt weighted towards active compounds, which were near 2.2% of everything screened.

SMILES	ERp5 block	FN deposition inh	rRNA inh HTS	PvdQ acylase	Env fusion inh	PDI inh	AID977621	others
N#Cc1cccc(-c2ccc3c(c2)[C@H]2[C@H](CCN2S(=O)(=O)c2ccc(F)cc2)[C@H](CO)N3)c1	0	0	0	-	-	-	-
O=C(NCc1ccccc1)c1nc(S(=O)(=O)Cc2ccccc2)ncc1Cl	0	0	-24	0	0	0	0	AID977628=0
CCCCn1c(N)c(N(CC(C)C)C(=O)c2cccc(S(=O)(=O)N(C)c3ccccc3)c2)c(=O)[nH]c1=O	0	0	0	0	0	0	-
CN(Cc1ccccc1NS(=O)(=O)c1ccc(Cl)cc1)C1CCCCC1	0	0	-29	0	0	0	0	AID977628=?
CCn1c(SCC(=O)Nc2cccc(NC(C)=O)c2)nnc1-c1ccco1	0	0	0	0	0	0	-
COc1cccc(S(=O)(=O)N2CCCCN3[C@H](C2)[C@@H](c2ccc(C#CC(C)C)cc2)[C@@H]3CO)c1	0	-	0	-	-	-	0	AID977628=0
Cc1nc2ncnn2c(N2CCC(C(=O)NC3CCCC3)CC2)c1Cc1ccccc1	0	-	-19	0	-	0	0	AID977628=0
CCCCCC1CC(=O)C=C(C)C1C(=O)OC (stereo unspecified)	0	0	0	0	0	0	-
C[C@@H]1CCCCO[C@@H](CN(C)S(=O)(=O)c2cccs2)[C@H](C)CN([C@@H](C)CO)C(=O)c2cc(NS(=O)(=O)c3ccc(F)cc3)ccc2O1	0	0	0	-	0	-	-
Cc1noc(C)c1NC(=O)Nc1ccc2c(c1)C(=O)N([C@H](C)CO)C[C@H](C)[C@@H](CN(C)C(=O)Nc1ccc3c(c1)OCO3)OCCCC[C@@H](C)O2	0	0	-37	-	0	-	0	AID977628=?
CN(C)C(=O)c1cccc(-c2ccc3c(c2)[C@H]2[C@H](CCN2S(=O)(=O)c2ccccc2)[C@@H](CO)N3)c1	0	0	0	-	-	-	-
Cc1ccc(-c2nn3c(C)nnc3s2)cc1NC(=O)c1ccc(-c2cccc(Cl)c2)o1	-	0	-	0	0	0	-
CO[C@@H]1CN(C)C(=O)c2cc(NS(C)(=O)=O)ccc2OC[C@@H](C)N(S(=O)(=O)CC(F)(F)F)C[C@H]1C	0	0	0	-	-	-	-
COc1cccc(NC2=Nc3cccc4cccc2c34)c1	0	0	-34	0	0	0	0
O=C(C1CCC1)N1CC[C@@H]2[C@@H](CO)Nc3ccc(C#Cc4ccc(F)cc4)cc3[C@@H]21	0	0	0	-	0	-	-
C[C@@H]1CN([C@H](C)CO)C(=O)c2cccc(NS(=O)(=O)c3ccc(F)cc3)c2O[C@@H]1CN(C)S(=O)(=O)c1cccs1	0	0	0	-	-	-	-
Cc1onc(-c2ccccc2Cl)c1C(=O)N1CCN(Cc2ccc3c(c2)OCO3)CC1	0	-	-20	0	0	0	0	AID977628=0
Nc1nc2ccccc2n1CCOc1ccc(F)cc1	0	0	-21	0	0	0	0	AID977628=0
Clc1ccc(-c2cn(-c3ccccc3)c3[n+]2CCS3)cc1	0	0	-18	0	0	0	0	AID977628=?
O=C(C[C@H]1CC[C@H]2[C@@H](COC[C@H](O)CN2Cc2ccncc2)O1)NCc1ccccc1Cl	0	0	0	-	-	-	-
O=CN1CCN(C(C(=O)NC2CCCCC2)c2ccc(Cl)cc2)CC1 (stereo unspecified)	0	0	0	0	0	0	-
O=C1CC[C@@H]2c3[nH]c4ccc(F)cc4c3CCN12	0	-	-	-	0	-	-
CCN(CC)C(=O)CSC(Nc1ccc(F)cc1)=C(C#N)C#N	0	0	-	0	0	0	-
Cc1noc(C)c1NC(=O)N(C)C[C@@H]1OCCCC[C@H](C)Oc2ccc(NC(=O)Nc3ccc(F)cc3)cc2C(=O)N([C@H](C)CO)C[C@@H]1C	0	0	0	-	0	-	-
C[C@@H]1CN([C@H](C)CO)S(=O)(=O)c2ccc(-c3cncnc3)cc2O[C@H]1CN(C)C(=O)C1CCCCC1	0	0	0	-	0	-	-
SMILES	ERp5 block	FN deposition inh	rRNA inh HTS	PvdQ acylase	Env fusion inh	PDI inh	AID977621	others
CCCCC(=O)N(Cc1ccc2c(c1)OCO2)Cc1nc2ccccc2c(=O)[nH]1	0	0	-23	0	0	0	-	AID977628=0
CC1Sc2ccc(S(=O)(=O)NCc3ccccc3)cc2NC1=O (stereo unspecified)	0	0	-21	0	0	0	0
N#Cc1cccc(-c2ccc3c(c2)[C@@H]2[C@@H](CCN2S(=O)(=O)c2cccc(F)c2)[C@H](CO)N3)c1	0	0	-19	-	-	-	?
CCCC(=O)N(CCc1ccc(OC)cc1)Cc1nc2ccccc2c(=O)[nH]1	0	-	-21	0	-	0	-	AID977628=0
CCC(C)c1ccccc1NC(=O)c1cccnc1 (stereo unspecified)	0	-	0	0	-	0	-
CC(NC(=O)C12CC3CC(C)(CC(C)(C3)C1)C2)c1ccncc1 (stereo unspecified)	0	0	-24	0	65	0	0	AID977628=0
C[C@H](CO)N1C[C@H](C)[C@H](CN(C)C(=O)C2CCCCC2)Oc2cc(C3=CCCC3)ccc2S1(=O)=O	0	-	0	-	0	-	-
C[C@H](CO)N1C[C@H](C)[C@H](CN(C)Cc2cccnc2)Oc2cc(-c3cccnc3)ccc2S1(=O)=O	-	0	0	-	0	-	-
C[C@@H]1CN([C@@H](C)CO)C(=O)c2cccc(NC(=O)CCCCCC(=O)Nc3ccccc3N)c2O[C@@H]1CN(C)S(=O)(=O)c1ccc(Cl)cc1	0	0	0	-	0	-	-
CCCC#Cc1ccc2c(c1)[C@@H]1[C@@H](CCN1S(=O)(=O)c1ccccc1)[C@@H](CO)N2C	-	0	0	-	-	-	-
C[C@@H]1CN([C@@H](C)CO)C(=O)c2cc(-c3ccc(C#N)cc3)cnc2O[C@@H]1CN(C)C(=O)Nc1ccc(F)cc1	0	0	0	-	0	-	-
CCc1cc2ccc(OC)cc2nc1SCC(=O)N1CCN(C(=O)c2ccco2)CC1	0	0	-26	0	0	0	0
COc1ccccc1S(=O)(=O)N[C@H]1C=C[C@H](CC(=O)NCc2cc(F)cc(F)c2)O[C@H]1CO	0	-	0	-	0	-	-
CC[N+](CC)(CC#Cc1ccccc1)CC(=O)c1ccc(Cl)cc1	0	0	-23.0	0	0	0	-
O=C(Nc1ccc2c(c1)OCO2)c1cccc(S(=O)(=O)N2CCCC2)c1	0	-	-14	0	-	0	?
COc1ccc(-c2cc(C(=O)Nc3ccc(C(N)=O)cc3)c3ccccc3n2)cc1OC	0	-	-26	0	0	0	0	AID977628=0
O=C(O)CN1C(=O)/C(=C\c2cccc(OC(=O)c3ccco3)c2)SC1=S	0	0	0	0	0	0	-
CCc1ccc2[nH]c(C(=O)Nc3ccc4c(c3)OCO4)cc2c1	0	0	-26	0	0	0	0	AID977628=?
CSc1ccc(CN(C)C(=O)C(c2ccccc2)c2ccccc2)cc1	0	0	-21	0	0	0	0	AID977628=?
